This test has as its target Human integrin αvβ3 receptor (Homo sapiens, UniProt P05106+P06756). In kind it is binding. The conditions noted are these: for IC50: SD; for increase of IC50 compared to the free ligand 1: αvβ3, biotinylated vitronectin binding, from Table 1. The essentials: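 Immobilized integrin αvβ3 incubated with test compound at graded concentrations (10−12 to 10−5) together with biotinylated vitronectin (1 μg mL−1); bound vitronectin measured. IC50 taken from the inhibition of vitronectin binding, reported as arithmetic mean ± SD of triplicate determinations.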

Sequence of Human integrin αvβ3 receptor (P06756 31-992 limits assumed): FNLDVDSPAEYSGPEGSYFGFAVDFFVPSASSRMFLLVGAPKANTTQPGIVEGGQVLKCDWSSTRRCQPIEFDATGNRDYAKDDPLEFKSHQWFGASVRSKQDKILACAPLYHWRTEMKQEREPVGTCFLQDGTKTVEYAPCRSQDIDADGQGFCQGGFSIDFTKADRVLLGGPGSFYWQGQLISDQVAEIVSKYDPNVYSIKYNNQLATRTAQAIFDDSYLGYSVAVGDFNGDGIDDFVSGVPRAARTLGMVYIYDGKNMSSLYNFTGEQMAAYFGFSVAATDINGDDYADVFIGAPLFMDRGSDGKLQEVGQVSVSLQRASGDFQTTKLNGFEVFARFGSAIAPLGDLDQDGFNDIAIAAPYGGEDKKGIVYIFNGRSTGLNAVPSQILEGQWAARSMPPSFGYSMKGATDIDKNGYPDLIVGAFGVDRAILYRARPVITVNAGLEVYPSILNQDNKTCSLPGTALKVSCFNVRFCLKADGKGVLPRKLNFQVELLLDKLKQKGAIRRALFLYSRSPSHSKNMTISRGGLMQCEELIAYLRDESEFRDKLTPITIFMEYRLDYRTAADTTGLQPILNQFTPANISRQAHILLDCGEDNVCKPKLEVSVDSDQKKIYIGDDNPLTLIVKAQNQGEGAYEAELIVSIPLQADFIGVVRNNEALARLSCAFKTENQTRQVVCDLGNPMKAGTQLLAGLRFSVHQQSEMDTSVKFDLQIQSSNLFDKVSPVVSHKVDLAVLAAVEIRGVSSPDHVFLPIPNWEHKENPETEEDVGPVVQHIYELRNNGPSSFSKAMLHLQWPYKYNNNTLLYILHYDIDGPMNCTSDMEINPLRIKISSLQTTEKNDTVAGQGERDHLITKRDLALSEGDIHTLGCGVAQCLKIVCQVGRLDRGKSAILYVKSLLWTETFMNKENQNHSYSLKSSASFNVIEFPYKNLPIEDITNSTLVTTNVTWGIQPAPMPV
Sequence of Human integrin αvβ3 receptor (P05106 27-718 limits assumed): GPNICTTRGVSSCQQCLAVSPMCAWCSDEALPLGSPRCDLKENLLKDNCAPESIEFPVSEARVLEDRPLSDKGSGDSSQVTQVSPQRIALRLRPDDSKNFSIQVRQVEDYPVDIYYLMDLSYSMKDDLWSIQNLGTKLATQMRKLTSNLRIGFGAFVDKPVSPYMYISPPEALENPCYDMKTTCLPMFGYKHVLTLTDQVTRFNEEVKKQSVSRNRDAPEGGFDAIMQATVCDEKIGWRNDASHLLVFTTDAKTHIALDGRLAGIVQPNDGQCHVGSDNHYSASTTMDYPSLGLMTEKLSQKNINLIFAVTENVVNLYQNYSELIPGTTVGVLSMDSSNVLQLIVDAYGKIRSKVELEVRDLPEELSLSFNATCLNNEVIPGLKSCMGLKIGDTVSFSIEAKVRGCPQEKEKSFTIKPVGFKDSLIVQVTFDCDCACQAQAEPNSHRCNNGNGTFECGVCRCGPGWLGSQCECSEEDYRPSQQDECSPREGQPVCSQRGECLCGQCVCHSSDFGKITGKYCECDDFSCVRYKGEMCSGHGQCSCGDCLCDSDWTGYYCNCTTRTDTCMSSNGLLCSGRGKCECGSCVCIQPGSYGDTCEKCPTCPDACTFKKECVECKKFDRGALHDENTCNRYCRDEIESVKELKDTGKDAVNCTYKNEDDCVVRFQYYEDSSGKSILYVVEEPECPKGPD

In the case of `CC(=O)O[C@H]1C(=O)[C@@]2(C)[C@H]([C@H](OC(=O)c3ccccc3)[C@]3(O)C[C@H](OC(=O)[C@H](OC(=O)N(C)CCN(C)C(=O)OCc4ccc(NC(=O)[C@H](C)NC(=O)[C@@H](NC(=O)CCc5cn(CCOCCOCCOCCOCC(=O)NCc6ccc(CN7C(=O)[C@H]8CC(=O)N[C@@H](CCCNC(=N)N)C(=O)NCC(=O)N[C@@H](CC(=O)O)C(=O)NC[C@H]7C(=O)N8)cc6)nn5)C(C)C)cc4)[C@@H](NC(=O)c4ccccc4)c4ccccc4)C(C)=C1C3(C)C)[C@]1(OC(C)=O)CO[C@@H]1C[C@@H]2O` [compound 5, cyclo[DKP‐RGD]‐Val‐Ala‐PTX (aliphatic scaffold)], the IC50 worked out at 14.8 ± 3.9 nM and the “increase of IC50 compared to the free ligand 1” value is recorded as 3 fold. On to `CC(=O)O[C@H]1C(=O)[C@@]2(C)[C@H]([C@H](OC(=O)c3ccccc3)[C@]3(O)C[C@H](OC(=O)[C@H](OC(=O)N(C)CCN(C)C(=O)OCc4ccc(NC(=O)[C@H](C)NC(=O)[C@@H](NC(=O)Cc5cc(OCCNC(=O)Cc6cc(OCc7cn(CCOCCOCCOCCOCC(=O)NCc8ccc(CN9C(=O)[C@H]%10CC(=O)N[C@@H](CCCNC(=N)N)C(=O)NCC(=O)N[C@@H](CC(=O)O)C(=O)NC[C@H]9C(=O)N%10)cc8)nn7)cc(OCc7cn(CCOCCOCCOCCOCC(=O)NCc8ccc(CN9C(=O)[C@H]%10CC(=O)N[C@@H](CCCNC(=N)N)C(=O)NCC(=O)N[C@@H](CC(=O)O)C(=O)NC[C@H]9C(=O)N%10)cc8)nn7)c6)cc(OCCNC(=O)c6ccc(OCc7cn(CCOCCOCCOCCOCC(=O)NCc8ccc(CN9C(=O)[C@H]%10CC(=O)N[C@@H](CCCNC(=N)N)C(=O)NCC(=O)N[C@@H](CC(=O)O)C(=O)NC[C@H]9C(=O)N%10)cc8)nn7)cc6)c5)C(C)C)cc4)[C@@H](NC(=O)c4ccccc4)c4ccccc4)C(C)=C1C3(C)C)[C@]1(OC(C)=O)CO[C@@H]1C[C@@H]2O` [compound 8, (cyclo[DKP‐RGD])3‐Val‐Ala‐PTX], for which the IC50 turned out to be 1.2 ± 0.5 nM.

Consider `CC(=O)O[C@H]1C(=O)[C@@]2(C)[C@H]([C@H](OC(=O)c3ccccc3)[C@]3(O)C[C@H](OC(=O)[C@H](OC(=O)N(C)CCN(C)C(=O)OCc4ccc(NC(=O)[C@H](C)NC(=O)[C@@H](NC(=O)c5ccc(OCc6cn(CCOCCOCCOCCOCC(=O)NCc7ccc(CN8C(=O)[C@H]9CC(=O)N[C@@H](CCCNC(=N)N)C(=O)NCC(=O)N[C@@H](CC(=O)O)C(=O)NC[C@H]8C(=O)N9)cc7)nn6)cc5)C(C)C)cc4)[C@@H](NC(=O)c4ccccc4)c4ccccc4)C(C)=C1C3(C)C)[C@]1(OC(C)=O)CO[C@@H]1C[C@@H]2O` [compound 6, cyclo[DKP‐RGD]‐Val‐Ala‐PTX (aromatic scaffold)], for which the IC50 is 27.3 ± 9.8 nM and the “increase of IC50 compared to the free ligand 1” value turned out to be 6 fold. With `CC(=O)O[C@H]1C(=O)[C@@]2(C)[C@H]([C@H](OC(=O)c3ccccc3)[C@]3(O)C[C@H](OC(=O)[C@H](OC(=O)N(C)CCN(C)C(=O)OCc4ccc(NC(=O)[C@H](C)NC(=O)[C@@H](NC(=O)Cc5cc(OCCNC(=O)Cc6cc(OCc7cn(CCOCCOCCOCCOCC(=O)NCc8ccc(CN9C(=O)[C@H]%10CC(=O)N[C@@H](CCCNC(=N)N)C(=O)NCC(=O)N[C@@H](CC(=O)O)C(=O)NC[C@H]9C(=O)N%10)cc8)nn7)cc(OCc7cn(CCOCCOCCOCCOCC(=O)NCc8ccc(CN9C(=O)[C@H]%10CC(=O)N[C@@H](CCCNC(=N)N)C(=O)NCC(=O)N[C@@H](CC(=O)O)C(=O)NC[C@H]9C(=O)N%10)cc8)nn7)c6)cc(OCCNC(=O)Cc6cc(OCc7cn(CCOCCOCCOCCOCC(=O)NCc8ccc(CN9C(=O)[C@H]%10CC(=O)N[C@@H](CCCNC(=N)N)C(=O)NCC(=O)N[C@@H](CC(=O)O)C(=O)NC[C@H]9C(=O)N%10)cc8)nn7)cc(OCc7cn(CCOCCOCCOCCOCC(=O)NCc8ccc(CN9C(=O)[C@H]%10CC(=O)N[C@@H](CCCNC(=N)N)C(=O)NCC(=O)N[C@@H](CC(=O)O)C(=O)NC[C@H]9C(=O)N%10)cc8)nn7)c6)c5)C(C)C)cc4)[C@@H](NC(=O)c4ccccc4)c4ccccc4)C(C)=C1C3(C)C)[C@]1(OC(C)=O)CO[C@@H]1C[C@@H]2O` [compound 9, (cyclo[DKP‐RGD])4‐Val‐Ala‐PTX], the IC50 amounted to 1.3 ± 0.3 nM. The molecule `CC(=O)O[C@H]1C(=O)[C@@]2(C)[C@H]([C@H](OC(=O)c3ccccc3)[C@]3(O)C[C@H](OC(=O)[C@H](OC(=O)N(C)CCN(C)C(=O)OCc4ccc(NC(=O)[C@H](C)NC(=O)[C@@H](NC(=O)Cc5cc(OCc6cn(CCOCCOCCOCCOCC(=O)NCc7ccc(CN8C(=O)[C@H]9CC(=O)N[C@@H](CCCNC(=N)N)C(=O)NCC(=O)N[C@@H](CC(=O)O)C(=O)NC[C@H]8C(=O)N9)cc7)nn6)cc(OCc6cn(CCOCCOCCOCCOCC(=O)NCc7ccc(CN8C(=O)[C@H]9CC(=O)N[C@@H](CCCNC(=N)N)C(=O)NCC(=O)N[C@@H](CC(=O)O)C(=O)NC[C@H]8C(=O)N9)cc7)nn6)c5)C(C)C)cc4)[C@@H](NC(=O)c4ccccc4)c4ccccc4)C(C)=C1C3(C)C)[C@]1(OC(C)=O)CO[C@@H]1C[C@@H]2O` [compound 7, (cyclo[DKP‐RGD])2‐Val‐Ala‐PTX] showed an IC50 of 4 ± 0.1 nM.

The values above are taken from PMC5656903 (Chemistry (Weinheim an Der Bergstrasse, Germany), 2017).
